In paper PMC7877830 (Clinical and Translational Science, 2020):
Values joined by “and” are separate entries in the source; they are usually repeats but may differ in a detail not shown here. Identical values can stand only once. Like-named read-outs stand apart in the source and are kept apart here.

How the values were obtained:
OATP1B1/1B3 [1] = format: in vivo, human; conditions: for AUC0–16 of endogenous biomarker / AUC0–48 of endogenous biomarker / Cmax of endogenous biomarker: geometric mean (mean, %CV); for AUC0–16 ratio relative to baseline / AUC0–48 ratio relative to baseline / Cmax ratio relative to baseline: point estimate (90% CI)
Summary of the method: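 Healthy volunteers in a crossover each got a single fasting 300/120 mg dose of formulation A, B or C. Plasma (K2EDTA, stored −20 °C) drawn predose and up to 48 h. Cmax, AUC0–16 and AUC0–48 derived noncompartmentally by linear trapezoid. Predose level served as baseline; baseline AUC = baseline concentration × interval. Ratios to baseline given with 90% CI; mixed model compared A or B with C.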

OATP1B1/1B3 [2] = conditions: n = 56; across different ethnicities; cited from earlier work
OATP1B1 [3] = conditions: read-out: Km for OATP1B1; cited from earlier work
OATP1B3 [4] = conditions: read-out: Km for OATP1B3; cited from earlier work
[5] = format: in vivo, human; conditions: for AUC(0-t) / Cmax: human, plasma, oral; for Cmax: geometric mean (mean, %CV), healthy subjects
Summary of the method: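 Phase I single-dose complete crossover in healthy subjects, randomised to two test formulations and a reference formulation. Dosed 300/120 mg fasting in the morning, with at least 5 days washout; subjects confined ~4 days on standardized meals. Plasma (K2EDTA, stored −20 °C) sampled predose to 48 h and extracted liquid-liquid with deuterated internal standards. Calibration ~0.200–100 ng/mL; high range ~85.0–10,000 (GLE) or ~85.0–1,050 ng/mL (PIB). Noncompartmental, linear-trapezoidal analysis; BLQ set to zero.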

OATP1B1 [6] = conditions: read-out: OATP1B1 IC50, cited from earlier work
OATP1B3 [7] = conditions: read-out: OATP1B3 IC50; in vitro; cited from earlier work
OATP1B1 [8] = conditions: as per the FDA guidance; unbound concentration in hepatic portal vein; cited from earlier work
OATP1B3 [9] = conditions: as per the FDA guidance; unbound concentration in hepatic portal vein; cited from earlier work
[10] = cited from earlier work
[11] = cited from earlier work; remark: listed apart in the source
[12] = cited from earlier work; remark: listed apart in the source
[13] = after GLE/PIB 300/120 mg Formulation A
[14] = after GLE/PIB 300/120 mg Formulation B
[15] = after GLE/PIB 300/120 mg Formulation C
[16] = AUC0–16, geometric mean (mean, %CV), GLE/PIB 300/120 mg Formulation A
[17] = AUC0–16, geometric mean (mean, %CV), GLE/PIB 300/120 mg Formulation B
[18] = AUC0–16, geometric mean (mean, %CV), GLE/PIB 300/120 mg Formulation C
[19] = AUC0–48, geometric mean (mean, %CV), GLE/PIB 300/120 mg Formulation A
[20] = AUC0–48, geometric mean (mean, %CV), GLE/PIB 300/120 mg Formulation B
[21] = AUC0–48, geometric mean (mean, %CV), GLE/PIB 300/120 mg Formulation C
[22] = single dose GLE/PIB 300/120 mg Formulation A, fasting
[23] = single dose GLE/PIB 300/120 mg Formulation B, fasting
[24] = single dose GLE/PIB 300/120 mg Formulation C (reference), fasting

AUC0–16 of endogenous biomarker (OATP1B1/1B3 [1]; [13]) | AUC0–48 of endogenous biomarker (OATP1B1/1B3 [1]; [13]) | Cmax of endogenous biomarker (OATP1B1/1B3 [1]; [13]) | AUC0–16 of endogenous biomarker (OATP1B1/1B3 [1]; [14]) | AUC0–48 of endogenous biomarker (OATP1B1/1B3 [1]; [14]) | Cmax of endogenous biomarker (OATP1B1/1B3 [1]; [14]) | AUC0–16 of endogenous biomarker (OATP1B1/1B3 [1]; [15]) | AUC0–48 of endogenous biomarker (OATP1B1/1B3 [1]; [15]) | Cmax of endogenous biomarker (OATP1B1/1B3 [1]; [15]) | AUC0–16 ratio relative to baseline (OATP1B1/1B3 [1]; [13]) | AUC0–48 ratio relative to baseline (OATP1B1/1B3 [1]; [13]) | Cmax ratio relative to baseline (OATP1B1/1B3 [1]; [13]) | AUC0–16 ratio relative to baseline (OATP1B1/1B3 [1]; [14]) | AUC0–48 ratio relative to baseline (OATP1B1/1B3 [1]; [14]) | Cmax ratio relative to baseline (OATP1B1/1B3 [1]; [14]) | AUC0–16 ratio relative to baseline (OATP1B1/1B3 [1]; [15]) | AUC0–48 ratio relative to baseline (OATP1B1/1B3 [1]; [15]) | Cmax ratio relative to baseline (OATP1B1/1B3 [1]; [15]) | AUC(0-t) [5, 16] | AUC(0-t) [5, 17] | SMILES | further results
8.98 (9.10, 16) ng·h/mL | 25.4 (25.6, 12) ng·h/mL | 0.726 (0.740, 21) ng/mL | 11.7 (11.9, 23) ng·h/mL | 28.2 (28.5, 18) ng·h/mL | 1.19 (1.24, 26) ng/mL | 13.2 (13.3, 16) ng·h/mL | 30.3 (30.6, 13) ng·h/mL | 1.44 (1.48, 23) ng/mL | 0.97 (0.89 to 1.06) | 0.91 (0.85 to 0.97) | 1.25 (1.12 to 1.41) | 1.25 (1.18 to 1.32) | 1.01 (0.96 to 1.06) | 2.05 (1.81 to 2.32) | 1.39 (1.29 to 1.51) | 1.07 (1.02 to 1.13) | 2.44 (2.11 to 2.82) | – | – | CC1=C(CCC(=O)O)c2cc3nc(cc4[nH]c(cc5[nH]c(cc1n2)c(CCC(=O)O)c5C)c(CCC(=O)O)c4C)C(CCC(=O)O)=C3C [CP‐I, coproporphyrin (CP)‐I] | baseline plasma concentration (OATP1B1/1B3 [1]; mean and SD, predose, all study periods): 0.59 ± 0.09 ng/mL and 0.90 ± 0.14 nM; baseline plasma concentration, previously reported range (OATP1B1/1B3 [2]): 0.5 to 1.5 nM; Km (OATP1B1 [3]): 0.13 µM; Km (OATP1B3 [4]): 3.95 µM
1.20 (1.22, 19) ng·h/mL | 3.32 (3.44, 23) ng·h/mL | 0.104 (0.105, 16) ng/mL | 1.07 (1.24, 73) ng·h/mL | 2.77 (3.44, 41) ng·h/mL | 0.113 (0.116, 25) ng/mL | 1.23 (1.30, 36) ng·h/mL | 2.87 (3.23, 41) ng·h/mL | 0.115 (0.119, 26) ng/mL | 0.94 (0.84 to 1.06) | 0.86 (0.82 to 0.95) | 1.31 (1.18 to 1.46) | 0.96 (0.85 to 1.08) | 0.90 (0.80 to 1.01) | 1.34 (1.18 to 1.53) | 1.01 (0.86 to 1.20) | 0.79 (0.60 to 1.03) | 1.49 (1.24 to 1.78) | – | – | CC1=C(CCC(=O)O)c2cc3nc(cc4[nH]c(cc5[nH]c(cc1n2)c(C)c5CCC(=O)O)c(CCC(=O)O)c4C)C(CCC(=O)O)=C3C [CP‐III] | –
– | – | – | – | – | – | – | – | – | – | – | – | – | – | – | – | – | – | 344 ng·h/mL | 1330 ng·h/mL | CC(C)(C)[C@@H]1NC(=O)O[C@@H]2CCC[C@H]2OC/C=C/C(F)(F)c2nc3ccccc3nc2O[C@@H]2C[C@@H](C(=O)N[C@]3(C(=O)NS(=O)(=O)C4(C)CC4)C[C@H]3C(F)F)N(C2)C1=O [GLE, glecaprevir] | share of exposure observed in the first 16 hours postdose ([5]; across formulations): 94–97%; exposures (Cmax, AUC0–16, AUC0–48) lower relative to reference formulation C ([5]; formulation A, fasting): ~ 80%; exposures (Cmax, AUC0–16, AUC0–48) lower relative to reference formulation C ([5]; formulation B, fasting): ~26%; AUC(0-t) [5, 18]: 1800 ng·h/mL; AUC(0-t) [5, 19]: 367 ng·h/mL; AUC(0-t) [5, 20]: 1370 ng·h/mL; AUC(0-t) [5, 21]: 1850 ng·h/mL; Cmax [5, 22]: 88.5 ng/mL; Cmax [5, 23]: 330 ng/mL; Cmax [5, 24]: 444 ng/mL; IC50 (OATP1B1 [6]; in vitro): 17 nM; IC50 (OATP1B3 [7]): 64 nM; OATP1B1 R value (OATP1B1 [8]): 5.5; OATP1B3 R value (OATP1B3 [9]): 2.2; fu,p (fraction of unbound inhibitor in plasma) [10]: 0.025; half-life [11]: about 6 hours
– | – | – | – | – | – | – | – | – | – | – | – | – | – | – | – | – | – | 546 ng·h/mL | 514 ng·h/mL | COC(=O)N[C@H](C(=O)N1CCC[C@H]1c1nc2cc([C@H]3CC[C@H](c4cc5nc([C@@H]6CCCN6C(=O)[C@@H](NC(=O)OC)[C@@H](C)OC)[nH]c5cc4F)N3c3cc(F)c(N4CCC(c5ccc(F)cc5)CC4)c(F)c3)c(F)cc2[nH]1)[C@@H](C)OC [PIB, pibrentasvir] | exposures lower relative to reference formulation C ([5]; formulations A and B, fasting): 28–49%; AUC(0-t) [5, 18]: 977 ng·h/mL; AUC(0-t) [5, 19]: 658 ng·h/mL; AUC(0-t) [5, 20]: 622 ng·h/mL; AUC(0-t) [5, 21]: 1170 ng·h/mL; Cmax [5, 22]: 86.8 ng/mL; Cmax [5, 23]: 83.7 ng/mL; Cmax [5, 24]: 163 ng/mL; IC50 (OATP1B1 [6]; in the presence of 4% bovine serum albumin): 1300 nM; OATP1B1 R value (OATP1B1 [8]): 1.4; RB (blood-to-plasma concentration ratio) [12]: 0.62; half-life [11]: ~13 h
